Measurements published in ChEMBL document CHEMBL4184143 (J Med Chem, 2017).
pIC50, pKi: −log10 of the molar value.

How the values were obtained:
MV4-11 [1] = test: Antitumor activity against human MV4-11 cells xenografted in SCID mouse assessed as tumor growth inhibition at 50 mg/kg, po qd measured 2 to 3 times weekly during treatment and once weekly post dose; format: functional; details: MV4-11, po, read-out: TGI
Outline: (§1)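 At ~100 mm3, mice were randomized to treatment or vehicle control. Tumors were measured by electronic calipers. Animals were checked daily for signs of toxicity and weighed 2–3 times weekly on treatment, then at least weekly afterwards.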

Mus musculus [2] = test: Toxicity in SCID mouse implanted with human MV4-11 cells at 50 mg/kg, po qd measured 2 to 3 times weekly during treatment and once weekly post dose; format: organism-based; details: in vivo; outline: as §1
Mus musculus [3] = test: Toxicity in SCID mouse implanted with human MV-411 cells assessed as weight loss at 50 mg/kg, po qd measured 2 to 3 times weekly during treatment and weekly post dose; format: organism-based; details: in vivo; outline: as §1
[4] = target: T1, Bromodomain-containing protein 4 (Homo sapiens, UniProt O60885); test: Inhibition of FAM-labeled ZBA248 binding to recombinant human N-terminal His6-tagged BRD4 bromodomain 1 (44 to 168 residues) expressed in Rosetta2 DE3 cells after 30 mins by Flourescence polarization assay; format: biochemical
[5] = target: T1, Bromodomain-containing protein 4; test: Inhibition of FAM-labeled ZBA248 binding to recombinant human N-terminal His6-tagged BRD4 bromodomain 2 (333 to 460 residues) expressed in Rosetta2 DE3 cells after 30 mins by Flourescence polarization assay; format: biochemical
MOLM-13 = test: Growth inhibition of human MOLM13 cells after 4 days by WST-8 assay; format: functional, cell-based; details: MOLM-13, 96 h
Outline: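 MOLM-13 leukemia cells were seeded at 10,000 cells/well and exposed to serially diluted compound for 4 days. Signal was normalized to DMSO controls, and IC50 was fitted by nonlinear regression.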

MV4-11 [6] = test: Growth inhibition of human MV4-11 cells after 4 days by WST-8 assay; format: functional, cell-based; details: MV4-11, 96 h
[7] = Drug level in SCID mouse at 25 mg/kg, po after 1 hr by LC-MS/MS analysis; format: ADME, organism-based; details: in vivo, read-out: Drug uptake
Outline: (§2)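 SCID mice received a single oral dose of 25 mg/kg in 20% (v/v) PCP/70% (v/v) PBS vehicle. Blood was collected and centrifuged to plasma, which was stored at −80 °C. Plasma drug concentration was measured by a validated LC–MS/MS method.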

[8] = Drug level in SCID mouse at 25 mg/kg, po after 6 hrs by LC-MS/MS analysis; format: ADME, organism-based; details: in vivo, read-out: Drug uptake; outline: as §2
[9] = Drug level in SCID mouse at 25 mg/kg, po after 3 hrs by LC-MS/MS analysis; format: ADME, organism-based; details: in vivo, read-out: Drug uptake; outline: as §2
[10] = Half life in Sprague-Dawley rat liver microsomes at 1 uM by LC/MS method; format: ADME, microsome
[11] = Half life in CD1 mouse liver microsomes at 1 uM by LC/MS method; format: ADME, microsome
[12] = Half life in human liver microsomes at 1 uM by LC/MS method; format: ADME, microsome
[13] = Cmax in Sprague-Dawley rat at 25 mg/kg, po by LC/MS method; format: ADME, organism-based; parameters: dose 25 mg/kg, route oral; details: in vivo
Outline: (§3)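 Sprague Dawley rats were dosed iv at 5 mg/kg or orally at 25 mg/kg, with compound dissolved in 20% (v/v) PCP/70% (v/v) PBS vehicle. Blood was drawn by catheter at 0, 5, 15, 30 min and 1, 2, 4, 6, 8, 24 h and spun to plasma, which was stored at −80 °C. Plasma drug was quantified by a validated LC–MS/MS method, and parameters were derived noncompartmentally.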

[14] = Half life in Sprague-Dawley rat at 25 mg/kg, po by LC/MS method; format: ADME, organism-based; details: in vivo; outline: as §3
[15] = AUC (0 to t) in Sprague-Dawley rat at 25 mg/kg, po by LC/MS method; format: ADME, organism-based; details: in vivo; outline: as §3
[16] = Aqueous solubility of the compound in 5% DMSO/10% cremophor/85% saline; format: physicochemical; details: buffer

pIC50 [4]	pKi [4]	pIC50 [5]	pKi [5]	pIC50 (MOLM-13)	pIC50 (MV4-11 [6])	Compound	other results
						COc1cc2c(cc1-c1c(C)noc1C)ncc1[nH]c(=O)n([C@H](C)c3ccccn3)c12	inhibition in vivo at 50 mg/kg (MV4-11 [1]): > 80%; Activity (Mus musculus [2]): Non-Toxic; Activity (Mus musculus [3]): Non-Toxic
6.81	7.35	6.74	7.25	< 5.00	5.54	COc1cc2c(cc1-c1c(C)noc1C)[nH]c1ncnc(-c3ccoc3)c12	
7.51	8.00	7.81	8.51	7.12	7.55	COc1cc2c(cc1-c1c(C)noc1C)[nH]c1nc(C)nc(-c3cccc4ncccc34)c12	
< 6.00	< 6.00	< 6.00	< 6.00	< 5.00	< 5.00	COc1cc2c(cc1-c1c(C)noc1C)[nH]c1ncnc(-n3nnc4ccccc43)c12	
7.14	7.50	7.84	8.38	6.61	7.16	COc1cc(-c2nc(C)nc3[nH]c4cc(-c5c(C)noc5C)c(OC)cc4c23)c2ccccc2n1	
6.40	6.87	6.89	7.37	6.15	6.37	COc1cc2c(cc1-c1c(C)noc1C)[nH]c1nc(C)nc(-c3cnc4ccccc4c3)c12	
7.94	8.15	7.64	8.15	6.31	6.72	COc1cc2c(cc1-c1c(C)noc1C)[nH]c1ncnc(-c3c[nH]c4cnccc34)c12	
6.41	6.88	6.70	7.24			COc1cc2c(cc1-c1c(C)noc1C)[nH]c1ncnc(-c3cn[nH]c3)c12	
7.45	8.02	7.90	8.42	6.91	7.33	COc1cc2c(cc1-c1c(C)noc1C)[nH]c1nc(C)nc(-c3cncc4ccccc34)c12	
7.62	8.15	7.93	8.57	7.44	8.22	COc1cc2c(cc1-c1c(C)noc1C)[nH]c1ncnc(-c3c(C4CC4)n[nH]c3C)c12	concentration at 1 h [7]: 2.2 µg/mL; concentration at 6 h [8]: 0.072 µg/mL; concentration at 3 h [9]: 0.872 µg/mL
5.84	6.34	5.94	6.47	5.03	5.97	COc1cc2c(cc1-c1c(C)noc1C)[nH]c1ncnc(-n3ccnc3)c12	
8.21	9.10	8.72	> 9.30	7.70	8.70	COc1cc2c(cc1-c1c(C)noc1C)[nH]c1nc(C)nc(-c3c(C)[nH]c4ccccc34)c12	t1/2 [10]: > 1 h; t1/2 [11]: > 1 h; t1/2 [12]: 0.15 h
7.29	7.71	7.20	7.69	6.63	7.00	COc1cc2c(cc1-c1c(C)noc1C)[nH]c1ncnc(-c3c(C)n[nH]c3C)c12	
6.35	6.86	6.36	6.84	6.18	6.53	COc1cc2c(cc1-c1c(C)noc1C)[nH]c1nc(C)nc(-c3cccc4cnccc34)c12	
7.71	8.24	8.28	8.80	7.16	7.77	COc1cc2c(cc1-c1c(C)noc1C)[nH]c1nc(C)nc(-c3cc(C)nc4ccccc34)c12	t1/2 [10]: > 1 h; t1/2 [11]: > 1 h; t1/2 [12]: > 1 h
6.78	7.28	6.97	7.51	6.21	6.60	COc1cc2c(cc1-c1c(C)noc1C)[nH]c1ncnc(-c3cc[nH]c3)c12	

pIC50 [4]	pKi [4]	pIC50 [5]	pKi [5]	pIC50 (MOLM-13)	pIC50 (MV4-11 [6])	Compound	other results
6.99	7.39	6.79	7.16	6.15	6.74	COc1cc2c(cc1-c1c(C)noc1C)[nH]c1ncnc(-c3c(C)noc3C)c12	
5.69	6.18	5.73	6.19			COc1cc2c(cc1-c1c(C)noc1C)[nH]c1ncnc(-c3cnoc3)c12	
5.95	6.41	5.75	6.32			COc1cc2c(cc1-c1c(C)noc1C)[nH]c1ncnc(Cl)c12	
7.39	7.73	7.05	7.51	6.71	7.02	COc1cc2c(cc1-c1c(C)noc1C)[nH]c1ncnc(-c3c(C)nn(C)c3C)c12	
6.41	6.91	7.03	7.57	6.01	7.11	COc1cc2c(cc1-c1c(C)noc1C)[nH]c1nc(C)nc(-c3cc(C(F)(F)F)nc4ccccc34)c12	
7.97	8.38	7.59	8.04	6.90	7.89	COc1cc2c(cc1-c1c(C)noc1C)[nH]c1ncnc(-c3c(C)[nH]c4cnccc34)c12	
6.83	7.07	7.13	7.65	< 5.00	< 5.00	COc1cc2c(cc1-c1c(C)noc1C)[nH]c1ncnc(-c3nn(C)c4ccccc34)c12	
7.41	7.92	7.58	7.98			COc1cc2c(cc1-c1c(C)noc1C)[nH]c1ncnc(N[C@H](C)c3ccccn3)c12	
6.50	7.10	6.78	7.28	5.94	< 6.00	COc1cc2c(cc1-c1c(C)noc1C)[nH]c1nc(C)nc(-c3cccc4ccncc34)c12	
7.53	8.00	8.03	8.55	6.58	7.82	COc1cc2c(cc1-c1c(C)noc1C)[nH]c1ncnc(-n3cnc4ccccc43)c12	
7.69	8.31	8.26	8.96	6.69	7.24	COc1cc2c(cc1-c1c(C)noc1C)[nH]c1ncnc(-c3c[nH]c4ccccc34)c12	
8.30	9.15	8.96	> 9.30	7.19	8.18	COc1cc2c(cc1-c1c(C)noc1C)[nH]c1ncnc(-c3c(C)[nH]c4ccccc34)c12	Cmax [13]: 1.4 µg/mL; half-life [14]: 1.7 h; t1/2 [10]: > 1 h; t1/2 [11]: 0.067 h; t1/2 [12]: 0.13 h; AUC(0-t) [15]: 13.4 µg·h/mL; solubility [16]: Insoluble
7.31	7.55	7.58	8.19	6.86	7.89	COc1cc2c(cc1-c1c(C)noc1C)[nH]c1ncnc(-c3cnn4ccccc34)c12	
6.39	6.89	6.71	7.24		6.48	COc1cc2c(cc1-c1c(C)noc1C)[nH]c1nc(C)nc(-c3cccc4cccnc34)c12	
7.49	8.03	7.91	8.55	6.42	7.54	COc1cc2c(cc1-c1c(C)noc1C)[nH]c1ncnc(-c3c(C)oc4ccccc34)c12	
